Active and inactive are the calls of the source. The calls are words filed in the database; no cut-off is given here.
How the values were obtained:
[1] = (§1) Inhibition of Mycobacterium tuberculosis His6-tagged MabA expressed in Escherichia coli BL21 (DE3) assessed as reduction in HBCoA formation using AcAcCoA as substrate preincubated for 30 mins followed by substrate and 100 uM NADPH addition and measured after 15 mins by LC-MS/MS analysis
[2] = tested on: Mycobacterium tuberculosis; test: as §1, with “formation at 1 mM” for “formation”, “for 10 to” for “for”, “and” for “and 100 uM”, “analysis relative to control” for “analysis”; details: time 10-45 min
Method in brief: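 Single-point screen of His6-MabA purified by Ni2+-affinity. Compound at 1 mM was preincubated 10 or 30 min at 23 °C with 400 nM enzyme in 100 mM Hepes pH 7. Reaction ran 15 min with 50 µM AcAcCoA and 50 µM NADPH in 1% DMSO, then was stopped with 1% TFA containing 5 µM butyryl-CoA internal standard. HBCoA/BCoA was measured by LC-MS/MS MRM. % inhibition was taken relative to DMSO and 200 µM INH-NADP adduct controls.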

[3] = Lipophilicity, logD of compound in octanol and PBS buffer at pH 7.4 incubated for 2 hrs under shaking condition by LC-MS/MS analysis; format: physicochemical
Method in brief: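 10 mM DMSO stock diluted 1:50 into 1/1 octanol/PBS pH 7.4, shaken 2 h at room temperature. Each phase was diluted in MeOH and quantified by LC-MS/MS MRM (ES−). LogD is the log of the octanol/PBS concentration ratio. Run in triplicate.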

[4] = Solubility of compound in PBS buffer at pH 7.4 incubated for 24 hrs under shaking conditions by LC-MS/MS analysis; format: physicochemical
Method in brief: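 10 mM DMSO stock diluted 1:50 into PBS pH 7.4 or MeOH, in triplicate. Shaken 24 h at room temperature, centrifuged and filtered through 0.45 μm, then diluted in MeOH for LC-MS/MS MRM. Solubility is the PBS/MeOH signal-area ratio.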

[5] = tested on: Mycobacterium tuberculosis; test: Antimycobacterial activity against GFP-tagged Mycobacterium tuberculosis H37Rv assessed as inhibition of microbial growth incubated for 5 days by fluorescence assay; format: functional; details: 120 h
Method in brief: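 M. tuberculosis H37Rv expressing GFP, grown in 7H9 with 0.2% glycerol and 0.05% Tween80, diluted to OD600 0.02. Ten 3-fold dilutions from 300 μM to 15 nM, 0.3% DMSO. Incubated 5 days at 37 °C, fluorescence read at Ex/Em 485/535 nm. Two independent replicates. Rifampicin, isoniazid and ethionamide served as positive controls.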

[6] = tested on: Mycobacterium tuberculosis; test: Antimycobacterial activity against Mycobacterium tuberculosis H37Ra assessed as inhibition of microbial growth incubated for 4 weeks in culture medium at pH 6.8; format: functional; details: 672 h
[7] = tested on: Mycobacterium tuberculosis; test: Non-competitive inhibition of Mycobacterium tuberculosis MabA expressed in Escherichia coli BL21 (DE3) assessed as reduction in HBCoA formation using AcAcCoA as substrate preincubated for 30 mins followed by substrate and 50 to 500 uM NADPH addition and measured after 15 mins by LC-MS/MS analysis; details: time 45.0 min
Method in brief: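 Dose-response MabA assay (400 nM enzyme, 50 μM AcAcCoA, 30 min preincubation at 22 °C, 15 min reaction, LC-MS/MS HBCoA/BCoA) run at NADPH 50 and 500 μM. Test compound was tested at 8 points, 3-fold from 1 mM to 0.46 μM. INH-NADP adduct was tested from 200 μM to 0.09 μM. IC50s were compared between NADPH levels.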

[8] = tested on: Mycobacterium tuberculosis; test: Binding affinity to Mycobacterium tuberculosis His6-tagged MabA expressed in Escherichia coli BL21 (DE3) at 100 uM by 19FNMR analysis
[9] = tested on: Mycobacterium tuberculosis; test: Inhibition of Mycobacterium tuberculosis His6-tagged MabA expressed in Escherichia coli BL21 (DE3) assessed as reduction in HBCoA formation up to 100 uM using AcAcCoA as substrate preincubated for 10 to 30 mins followed by substrate and NADPH addition and measured after 15 mins by LC-MS/MS analysis; details: dose microM <=100, time 10-45 min

**Q.** Which IC50 [1] does the source give for CC(C)(C)OC(=O)Nc1ccc(-c2ccccc2)cc1C(=O)O here?
**A.** 194 µM

**Q.** And the inhibition [2]?
**A.** 100%

**Q.** Which IC50 [1] does the source give for CC(C)(C)OC(=O)Nc1ccc(Br)cc1C(=O)O here?
**A.** 470 µM

**Q.** What about the inhibition [2] of the same compound?
**A.** 95%

**Q.** Which IC50 [1] does the source give for CC(C)(C)OC(=O)Nc1ccccc1C(=O)O here?
**A.** > 1000 µM

**Q.** What about the inhibition [2] of the same compound?
**A.** 31%

**Q.** For O=C(Nc1ccc(I)cc1C(=O)O)c1ccc(Cl)c(Cl)c1, which logD at 2 h [3] is on record?
**A.** 3.4

**Q.** What about the IC50 [1] of the same compound?
**A.** 38 µM

**Q.** What about the solubility thermodynamic at 24 h [4] of the same compound?
**A.** > 200 µM

**Q.** What about the MIC90 [5] of the same compound?
**A.** 300 µM

**Q.** What does the source list for CC(C)(C)OC(=O)Nc1ccc(Cl)cc1C(=O)O?
**A.** IC50 [1]: > 500 µM; inhibition [2]: 77%

**Q.** With CCc1cc(C(N)=S)ccn1 [ETHIONAMIDE] as the compound, how does the MIC [5] read?
**A.** 2 µg/mL

**Q.** For CC1(C#CC(=O)O)CC1(Cl)Cl (stereo unspecified), which IC50 [1] is on record?
**A.** 25 µM

**Q.** What about the MIC90 [5] of the same compound?
**A.** > 300 µM

**Q.** With CC(=O)Oc1ccccc1C(=O)O [ASPIRIN] as the compound, how does the MIC [6] read?
**A.** 33 µg/mL

**Q.** For CC(C)(C)OC(=O)Nc1ccc(I)cc1C(=O)O, which inhibition [7] is on record?
**A.** Active

**Q.** What about the MIC90 [5] of the same compound?
**A.** 300 µM

**Q.** And the inhibition [2]?
**A.** 100%

**Q.** With O=C(O)c1cc(I)ccc1NC(=O)C1CC1 as the compound, how does the IC50 [1] read?
**A.** > 500 µM

**Q.** With C/C=C/C=C/C(=O)Nc1c[nH]c(=O)[nH]c1=O as the compound, how does the IC50 [1] read?
**A.** 65 µM

**Q.** And the MIC90 [5]?
**A.** > 300 µM

**Q.** For O=C1NC(=S)NC(=O)C1C/C=C/c1ccccc1, which IC50 [1] is on record?
**A.** 40 µM

**Q.** What about the MIC90 [5] of the same compound?
**A.** > 300 µM

**Q.** With O=C(CCCc1ccccc1)Nc1ccc(I)cc1C(=O)O as the compound, how does the IC50 [1] read?
**A.** 186 µM

**Q.** With O=C(O)c1ccccc1O [SALICYLIC ACID] as the compound, how does the MIC [6] read?
**A.** 33 µg/mL

**Q.** With O=C(O)c1cc(I)ccc1NC(=O)C1CCc2ccccc2C1 (stereo unspecified) as the compound, how does the IC50 [1] read?
**A.** 109 µM

**Q.** Which results are given for O=C(Nc1ccc(I)cc1C(=O)O)c1ccc(C(F)(F)F)cc1?
**A.** Activity [8]: Active; IC50 [1]: 69 µM

**Q.** For O=C(Nc1ccc(I)cc1C(=O)O)c1ccc(Cl)c(C(F)(F)F)c1, which Activity [8] is on record?
**A.** Active

**Q.** What about the IC50 [1] of the same compound?
**A.** 59 µM

**Q.** With O=C(Nc1ccc(I)cc1C(=O)O)c1ccccc1 as the compound, how does the IC50 [1] read?
**A.** 145 µM

**Q.** For O=C(Nc1ccc(I)cc1C(=O)O)c1cccc(Cl)c1, which IC50 [1] is on record?
**A.** 70 µM

**Q.** For Oc1cc(Cl)ccc1Oc1ccc(Cl)cc1Cl, which inhibition [9] is on record?
**A.** inactive

**Q.** Which IC50 [1] does the source give for O=C1Nc2ccc(Br)cc2C1=O here?
**A.** 72 µM

**Q.** What about the MIC90 [5] of the same compound?
**A.** > 300 µM

**Q.** For CC(C)(C)OC(=O)Nc1ccc(Oc2ccccc2)cc1C(=O)O, which IC50 [1] is on record?
**A.** 243 µM

**Q.** What about the inhibition [2] of the same compound?
**A.** 100%

**Q.** For CC(C)(C)OC(=O)Nc1cc2ccccc2cc1C(=O)O, which IC50 [1] is on record?
**A.** 310 µM

**Q.** And the inhibition [2]?
**A.** 100%

**Q.** With Cc1ccc(C(=O)Nc2ccc(I)cc2C(=O)O)cc1 as the compound, how does the IC50 [1] read?
**A.** 95 µM

**Q.** For CC(C)COC(=O)Nc1ccc(I)cc1C(=O)O, which IC50 [1] is on record?
**A.** 310 µM

**Q.** What about the inhibition [2] of the same compound?
**A.** 100%

**Q.** With CN(C(=O)OC(C)(C)C)c1ccc(I)cc1C(=O)O as the compound, how does the IC50 [1] read?
**A.** 1000 µM

**Q.** What about the inhibition [2] of the same compound?
**A.** 50%

**Q.** Which IC50 [1] does the source give for O=C(CCc1ccccc1)Nc1ccc(I)cc1C(=O)O here?
**A.** 295 µM

**Q.** For O=C(Nc1ccc(I)cc1C(=O)O)c1ccc(Cl)nc1, which IC50 [1] is on record?
**A.** 147 µM

**Q.** With O=C(Nc1ccc(I)cc1C(=O)O)c1ccc(Cl)cc1Cl as the compound, how does the IC50 [1] read?
**A.** 126 µM

**Q.** For O=C(Nc1ccc(I)cc1C(=O)O)c1ccncc1, which IC50 [1] is on record?
**A.** > 400 µM

**Q.** Which results are given for O=C(Nc1ccc(I)cc1C(=O)O)c1ccc(OC(F)(F)F)cc1?
**A.** Activity [8]: Active; IC50 [1]: 84 µM

**Q.** With CC(C)(C)OC(=O)Nc1ccc(F)cc1C(=O)O as the compound, how does the IC50 [1] read?
**A.** 470 µM

**Q.** What about the inhibition [2] of the same compound?
**A.** 38%

**Q.** For O=C(O)c1cc(I)ccc1NC(=O)C1Cc2ccccc2C1, which IC50 [1] is on record?
**A.** 140 µM

**Q.** With NNC(=O)c1ccncc1 [ISONIAZID] as the compound, how does the MIC [5] read?
**A.** 0.125 µg/mL

**Q.** What does the source list for C=CCOC(=O)Nc1ccc(I)cc1C(=O)O?
**A.** IC50 [1]: > 500 µM; inhibition [2]: 83%

**Q.** What does the source list for COc1ccc(NC(=O)OC(C)(C)C)c(C(=O)O)c1?
**A.** IC50 [1]: > 1000 µM; inhibition [2]: 31%

**Q.** For O=C(Nc1ccc(I)cc1C(=O)O)c1ccc(Cl)cc1, which IC50 [1] is on record?
**A.** 53 µM

**Q.** What does the source list for COC(=O)c1cc(I)ccc1NC(=O)OC(C)(C)C?
**A.** IC50 [1]: > 1000 µM; inhibition [2]: 0%

**Q.** With O=C(Nc1ccc(I)cc1C(=O)O)OCc1ccccc1 as the compound, how does the IC50 [1] read?
**A.** 92 µM

**Q.** What about the inhibition [2] of the same compound?
**A.** 100%

**Q.** Which inhibition [9] does the source give for CC/C(C)=C1\OC(=O)[C@H](C)[C@H](O)[C@H](Cc2cccnc2)NC(=O)[C@@H](NC(=O)c2ncccc2O)[C@@H](C)OC1=O here?
**A.** inactive

**Q.** With CO[C@H]1/C=C/O[C@@]2(C)Oc3c(C)c(O)c4c(O)c(c(/C=N/N5CCN(C)CC5)c(O)c4c3C2=O)NC(=O)/C(C)=C\C=C\[C@H](C)[C@H](O)[C@@H](C)[C@@H](O)[C@@H](C)[C@H](OC(C)=O)[C@@H]1C [RIFAMPIN] as the compound, how does the MIC [5] read?
**A.** 0.004 µg/mL

**Q.** Which IC50 [1] does the source give for O=C(Cc1ccccc1)Nc1ccc(I)cc1C(=O)O here?
**A.** > 500 µM

**Q.** For O=C(O)c1ccccc1 [BENZOIC ACID], which MIC [6] is on record?
**A.** 33 µg/mL

**Q.** Which results are given for O=C(O)c1cc2sccc2[nH]1?
**A.** IC50 [1]: 185 µM; MIC90 [5]: > 300 µM

**Q.** For Cc1cccc(Nc2ccccc2C(=O)O)c1C [MEFENAMIC ACID], which MIC [6] is on record?
**A.** 33 µg/mL

Reference: ChEMBL document CHEMBL4765348, “Discovery of the first Mycobacterium tuberculosis MabA (FabG1) inhibitors through a fragment-based screening” (Eur J Med Chem, 2020)
